In ChEMBL document CHEMBL5385940 (J Nat Prod, 2024):
Calls of active or inactive are those of the source. The rule behind the calls is not given here.

What was measured:
[1] = Cytotoxicity against mouse 3T3-L1 cells assessed as cell viability at 5 uM incubated for 48 hrs by CCK-8 assay relative to control; assay type: toxicity, cell-based; conditions: read-out: Activity
How it was run: (§1)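 3T3-L1 preadipocytes seeded at 1 × 10^3 cells/well and left 12 h, then exposed to alkaloids for 48 h. Viability by CCK-8, absorbance at 450 nm, relative to control. Lovastatin 5 μM included. Mean ± SD, n = 3.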

[2] = Cytotoxicity against mouse 3T3-L1 cells assessed as cell viability at 100 uM incubated for 48 hrs by CCK-8 assay relative to control; assay type: toxicity, cell-based; conditions: read-out: Activity; how it was run: as §1
[3] = Cytotoxicity against mouse 3T3-L1 cells assessed as cell viability at 50 uM incubated for 48 hrs by CCK-8 assay relative to control; assay type: toxicity, cell-based; conditions: read-out: Activity; how it was run: as §1
[4] = Cytotoxicity against mouse 3T3-L1 cells assessed as cell viability at 10 uM incubated for 48 hrs by CCK-8 assay relative to control; assay type: toxicity, cell-based; conditions: read-out: Activity; how it was run: as §1
[5] = Cytotoxicity against mouse 3T3-L1 cells assessed as cell viability at 25 uM incubated for 48 hrs by CCK-8 assay relative to control; assay type: toxicity, cell-based; conditions: read-out: Activity; how it was run: as §1
[6] = Cytotoxicity against mouse 3T3-L1 cells transfected with Lenti-PPARgamma-Luc reporter assessed as cell viability at 0.1 uM incubated for 48 hrs by CCK-8 assay relative to control; assay type: toxicity, cell-based; conditions: read-out: Activity
How it was run: (§2)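 3T3-L1-Lenti-PPARγ-Luc reporter cells (lentivirus-transduced) exposed to alkaloids at a range of concentrations. Viability by CCK-8, absorbance at 450 nm, relative to control, used to set maximum noncytotoxic concentrations. Triplicate.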

[7] = Cytotoxicity against mouse 3T3-L1 cells transfected with Lenti-PPARgamma-Luc reporter assessed as cell viability at 5 uM incubated for 48 hrs by CCK-8 assay relative to control; assay type: toxicity, cell-based; conditions: read-out: Activity; how it was run: as §2
[8] = Cytotoxicity against mouse 3T3-L1 cells transfected with Lenti-PPARgamma-Luc reporter assessed as cell viability at 25 uM incubated for 48 hrs by CCK-8 assay relative to control; assay type: toxicity, cell-based; conditions: read-out: Activity; how it was run: as §2
[9] = Cytotoxicity against mouse 3T3-L1 cells assessed as cell viability at 15 uM incubated for 48 hrs by CCK-8 assay relative to control; assay type: toxicity, cell-based; conditions: read-out: Activity; how it was run: as §1
[10] = Cytotoxicity against mouse 3T3-L1 cells transfected with Lenti-PPARgamma-Luc reporter assessed as cell viability at 30 uM incubated for 48 hrs by CCK-8 assay relative to control; assay type: toxicity, cell-based; conditions: read-out: Activity; how it was run: as §2
[11] = Cytotoxicity against mouse 3T3-L1 cells transfected with Lenti-PPARgamma-Luc reporter assessed as cell viability at 15 uM incubated for 48 hrs by CCK-8 assay relative to control; assay type: toxicity, cell-based; conditions: read-out: Activity; how it was run: as §2
[12] = tested on: 3T3-L1; assay: Anti-adipogenic activity in mouse 3T3-L1 preadipocytes assessed as inhibition of lipid accumulation incubated for 6 days by Nile Red staining based fluorescence microscopic analysis; assay type: functional, cell-based; conditions: time 6.0 day
[13] = Cytotoxicity against mouse 3T3-L1 cells assessed as cell viability at 20 uM incubated for 48 hrs by CCK-8 assay relative to control; assay type: toxicity, cell-based; conditions: read-out: Activity; how it was run: as §1
[14] = tested on: 3T3-L1; assay: Inhibition of adipogenesis in mouse 3T3-L1 cells assessed as downregulation of PPARgamma relative protein level […] by Western blot analysis; assay type: functional, cell-based
How it was run: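 Differentiated 3T3-L1 adipocytes treated with alkaloids at several doses. Lysed in RIPA with PMSF on ice for 30 min. Proteins transferred to PVDF and blocked with 5% skim milk for 2 h at 25 °C. Primary antibody 2 h, HRP secondary 1 h. PPARγ protein level expressed relative to control. n = 3.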

[15] = tested on: 3T3-L1; assay: Anti-adipogenic activity in mouse 3T3-L1 cells transfected with Lenti-PPARgamma-Luc reporter assessed as inhibition of PPARgamma expression by luminescence based microplate reader analysis; assay type: functional, cell-based
[16] = Cytotoxicity against mouse 3T3-L1 cells transfected with Lenti-PPARgamma-Luc reporter assessed as cell viability at 20 uM incubated for 48 hrs by CCK-8 assay relative to control; assay type: toxicity, cell-based; conditions: read-out: Activity; how it was run: as §2
[17] = Cytotoxicity against mouse 3T3-L1 cells transfected with Lenti-PPARgamma-Luc reporter assessed as cell viability at 10 uM incubated for 48 hrs by CCK-8 assay relative to control; assay type: toxicity, cell-based; conditions: read-out: Activity; how it was run: as §2
[18] = Cytotoxicity against mouse 3T3-L1 cells transfected with Lenti-PPARgamma-Luc reporter assessed as cell viability at 1 uM incubated for 48 hrs by CCK-8 assay relative to control; assay type: toxicity, cell-based; conditions: read-out: Activity; how it was run: as §2

## COc1cc2c(cc1O)C(Cc1ccc(O)c(-c3c(O)c(OC)cc4c3C(Cc3ccc(O)cc3)N(C)CC4)c1)N(C)CC2 (stereo unspecified)
[1]
  viability at 48 h, 5 µM: > 80%
[2]
  viability at 48 h, 100 µM: > 80%
[3]
  viability at 48 h, 50 µM: > 80%
[4]
  viability at 48 h, 10 µM: > 80%
[5]
  viability at 48 h, 25 µM: > 80%

## COc1cc2c(cc1OC)[C@@H](Cc1ccc(O)c(Oc3cc4c(cc3OC)CCN(C)[C@@H]4Cc3ccc(O)cc3)c1)N(C)CC2
[6]
  viability at 48 h, 0.1 µM: > 80%
[7]
  viability at 48 h, 5 µM: > 80%
[8]
  viability at 48 h, 25 µM: < 80%
[1]
  viability at 48 h, 5 µM: > 80%
[9]
  viability at 48 h, 15 µM: > 80%
[10]
  viability at 48 h, 30 µM: < 80%
[11]
  viability at 48 h, 15 µM: > 80%
[12]
  Activity: Dose-Dependent Effect
[13]
  viability at 48 h, 20 µM: > 80%
[14]
  inhibition: Active
[15]
  Activity: Dose-Dependent Effect
[16]
  viability at 48 h, 20 µM: < 80%
[4]
  viability at 48 h, 10 µM: > 80%
[17]
  viability at 48 h, 10 µM: > 80%
[5]
  viability at 48 h, 25 µM: < 80%
[18]
  viability at 48 h, 1 µM: > 80%
